# Test results as given in ChEMBL document CHEMBL4699430, “Continuous flow synthesis of lipophilic cations derived from benzoic acid as new cytotoxic chemical entities in human head and neck carcinoma cell lines” (RSC Med Chem, 2020).
# The source made the active and inactive calls. The rule behind the calls is not given here.
# Tests used:
# [1] = system: CAL-27; assay: Cytotoxicity against human CAL-27 cells assessed as reduction in cell viability measured after 48 hrs by MTT assay; format: functional, cell-based; conditions: CAL-27, 48 h
# In short: (§1)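 Cells seeded at 1 × 10^4 per well and left 24 h, then exposed to increasing concentrations for 24, 48 or 72 h. After two PBS washes, 0.5 mg/mL MTT applied for 2 h. Formazan dissolved in DMSO and absorbance read at 570 nm. IC50 taken from a variable-slope dose–response curve.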
# [2] = system: HEp-2; assay: Induction of mitochondrial membrane potential loss in human Hep-2 cells at 2.5 to 30 uM by flow cytometry; conditions: dose microM 2.5-30
# [3] = Selectivity index, ratio of IC50 for human OKF-6/TERT cells to IC50 for human SCC-15 cells after 48 hrs by MTT assay; format: toxicity; conditions: OKF-6/TERT cells versus SCC-15 cells
# In short: (§2)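 Selectivity index at 48 h is the ratio of the OKF-6/TERT IC50 to the tumour-line IC50. Each IC50 comes from a sigmoidal, variable-slope dose–response curve of the MTT viability assay (1 × 10^4 cells per well, 48 h exposure, absorbance at 570 nm).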
# [4] = Selectivity index, ratio of IC50 for human OKF-6/TERT cells to IC50 for human HEp-2 cells after 48 hrs by MTT assay; format: toxicity; conditions: OKF-6/TERT cells versus HEp-2 cells; in short: as §2
# [5] = system: CAL-27; assay: Induction of mitochondrial membrane potential loss in human CAL-27 cells at 2.5 to 30 uM by flow cytometry; conditions: dose microM 2.5-30
# [6] = system: HEp-2; assay: Induction of apoptosis in human Hep-2 cells at 2.5 uM incubated for 48 hrs by annexin-V FITC and PI staining based flow cytometric analysis; format: functional, cell-based
# In short: (§3)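 Cells at 1 × 10^5 per mL exposed to 2.5 μM compound for 48 h at 37 °C in 5% CO2, with 10 μM staurosporine as positive control. Cells stained 5 min at room temperature with annexin V-FITC (488/530) and PI (488/575) in binding buffer; 10 000 events recorded by flow cytometry. Mean ± SD of at least three experiments; ANOVA with Bonferroni post-test.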
# [7] = system: CAL-27; assay: Anticlonogenic activity against human CAL-27 cells assessed as reduction in colony formation incubated for 24 hrs followed supplementation with fresh medium without compound measured after 120 hrs by colony formation assay; format: functional, cell-based
# In short: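 Cal-27 cells, 1 × 10^3 per well, grown 24 h at 37 °C in 5% CO2, then exposed 24 h to a range of concentrations. Medium then replaced with compound-free medium and growth continued 120 h. Colonies stained 30 min with crystal violet (0.5% in methanol), photographed and counted. Three independent experiments; ANOVA with Bonferroni post-test.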
# [8] = system: HEp-2; assay: Decrease in intracellular ATP levels in human Hep-2 cells at 10 to 50 uM incubated for 4 hrs by CellTiter-Glo luminescence assay; conditions: dose microM 10-50, time 4.0 hrs
# [9] = system: SCC-15; assay: Cytotoxicity against human SCC-15 cells assessed as reduction in cell viability measured after 48 hrs by MTT assay; format: functional, cell-based; conditions: SCC-15, 48 h; in short: as §1
# [10] = Selectivity index, ratio of IC50 for human OKF-6/TERT cells to IC50 for human CAL27 cells after 48 hrs by MTT assay; format: toxicity; conditions: OKF-6/TERT cells versus CAL27 cells, read-out: Ratio IC50; in short: as §2
# [11] = Cytotoxicity against human OKF-6/TERT cells assessed as reduction in cell viability measured after 48 hrs by MTT assay; format: cell-based; conditions: OKF6, 48 h; in short: as §1
# [12] = system: HEp-2; assay: Cytotoxicity against human HEp-2 cells assessed as reduction in cell viability measured after 48 hrs by MTT assay; format: functional, cell-based; conditions: HEp-2, 48 h; in short: as §1
# [13] = system: CAL-27; assay: Induction of apoptosis in human CAL-27 cells assessed as increase in caspase 3 activity at 2.5 to 5 uM incubated for 24 hrs by flow cytometry; format: functional, cell-based; conditions: dose 2.5 µM
# In short: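 Cal-27 cells seeded at 5 × 10^5 per well and grown 24 h at 37 °C, then exposed to two concentrations for 24 h. Cells fixed and permeabilised 30 min at 4 °C in the dark, stained 30 min with PE anti-active caspase-3 antibody, and read by flow cytometry at 488 ex/617 em.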
# [14] = system: CAL-27; assay: Uncoupling of mitochondrial oxidative phosphorylation in human CAL-27 cells assessed as increase in oxygen consumption rate by Clark electrode based assay; conditions: Mitochondria
# [15] = system: CAL-27; assay: Induction of mitochondrial uncoupling in human CAL-27 cells assessed as oxygen consumption rate measured by Clark-type oxygen electrode method; conditions: Mitochondria, dose microM 10-50
# In short: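 Polarographic Clark-electrode assay on 5 × 10^6 trypsinised Cal-27 cells (cultured to 80% confluence). Cells held in 0.6 mL PBS, pH 7.4, at 25 °C with 8.3 mM L-glutamine. Respiration first inhibited with 2.5 μg/mL oligomycin, then compound added at increasing concentrations. OCR compared with full uncoupling by 0.133 μM CCCP.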
# [16] = system: CAL-27; assay: Induction of apoptosis in human CAL-27 cells at 2.5 uM incubated for 48 hrs by annexin-V FITC and PI staining based flow cytometric analysis; format: functional, cell-based; in short: as §3
# [17] = system: CAL-27; assay: Decrease in intracellular ATP levels in human CAL-27 cells at 10 to 50 uM incubated for 4 hrs by CellTiter-Glo luminescent assay; conditions: dose microM 10-50, time 4.0 hrs
SMILES,IC50 [1],Activity [2],selectivity ratio at 48 h ([3]; read-out: Ratio IC50),selectivity ratio at 48 h ([4]; read-out: Ratio IC50),Activity [5],Activity [6],Activity [7],Activity [8],IC50 [9],selectivity ratio at 48 h [10],IC50 [11],IC50 [12],Activity [13],Activity [14],Activity [15],Activity [16],selectivity ratio at 48 h [3],selectivity ratio at 48 h [4],Activity [17]
O=C(OCCCCCCCCCC[P+](c1ccccc1)(c1ccccc1)c1ccccc1)c1cc(O)c(O)c(O)c1,3.4 µM,Active,4.4,1,Active,Active,Dose-dependent effect,Active,3 µM,3.8,13.1 µM,12.5 µM,Active,Active,Dose-dependent effect,Active,,,
O=C(OCCCCCCCCCC[P+](c1ccccc1)(c1ccccc1)c1ccccc1)c1cccc(O)c1O,1.6 µM,Active,,,Active,Active,Dose-dependent effect,Active,2.9 µM,4.7,7.5 µM,8.28 µM,Active,,Dose-dependent effect,Active,4.9,2.3,Active
O=C(OCCCCCCCCCC[P+](c1ccccc1)(c1ccccc1)c1ccccc1)c1cc(O)ccc1O,2.2 µM,Active,4.9,2.3,Active,Active,Dose-dependent effect,Active,2.7 µM,6,13.2 µM,5.66 µM,Active,,Dose-dependent effect,Active,,,Active
O=C(OCCCCCCCCCC[P+](c1ccccc1)(c1ccccc1)c1ccccc1)c1ccccc1O,2.3 µM,Active,4,3,Active,Active,Dose-dependent effect,Active,3.2 µM,5.5,12.7 µM,4.28 µM,Active,Active,Dose-dependent effect,Active,,,
